Assays:
Format in all cases: functional
SF-268 [1] = assay: Cytotoxicity against human SF268 cells assessed as cell growth at 100 nM after 48 hrs by sulforhodamine B assay; details: SF-268, 48 h, read-out: Activity
Malme-3M = assay: Cytotoxicity against human MALME-3M cells assessed as cell growth at 100 nM after 48 hrs by sulforhodamine B assay; details: read-out: Activity
OVCAR-4 = assay: Cytotoxicity against human OVCAR4 cells assessed as cell growth at 100 nM after 48 hrs by sulforhodamine B assay; details: OVCAR-4, 48 h, read-out: Activity
CAKI-1 [2] = assay: Cytotoxicity against human Caki1 cells assessed as cell growth at 100 nM after 48 hrs by sulforhodamine B assay; details: CAKI-1, 48 h, read-out: Activity
UO-31 = assay: Cytotoxicity against human UO31 cells assessed as cell growth at 100 nM after 48 hrs by sulforhodamine B assay; details: UO-31, 48 h, read-out: Activity
SNB-75 = assay: Cytotoxicity against human SNB75 cells assessed as cell growth at 10 uM; details: read-out: Activity
In short: (§1)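 NCI-60 screen: cells grown in RPMI 1640 with 5% FBS and 2 mM L-glutamine, plated at 5000–40,000 cells/well according to doubling time, and preincubated 24 h at 37 °C, 5% CO2. The single 10 µM dose (DMSO stock) was added, then incubated 48 h. Cells were TCA-fixed and stained with 0.4% SRB, read at 515 nm, and growth % calculated against time-zero and control plates.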

MDA-MB-435 = assay: Cytotoxicity against human MDA-MB-435 cells assessed as cell growth at 10 uM; details: read-out: Activity; in short: as §1
SK-MEL-2 [3] = assay: Cytotoxicity against human SK-MEL-2 cells assessed as cell growth at 10 uM; details: read-out: Activity; in short: as §1
CAKI-1 [4] = assay: Cytotoxicity against human Caki1 cells assessed as cell growth at 10 uM; details: read-out: Activity
In short: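 Single-dose NCI-60 screen at 10 µM. Cells were grown in RPMI 1640 with 5% FBS and 2 mM L-glutamine, then treated for 48 h at 37 °C. Protein was measured by SRB staining with absorbance at 515 nm. Percentage growth was recorded, and inhibition percentage was calculated as 100 minus growth percentage.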

RXF 393 = assay: Cytotoxicity against human RXF393 cells assessed as cell growth at 10 uM; details: read-out: Activity; in short: as §1
SF-295 = assay: Cytotoxicity against human SF295 cells assessed as cell growth at 1 uM after 48 hrs by sulforhodamine B assay; details: SF-295, 48 h, read-out: Activity
SK-MEL-2 [5] = assay: Cytotoxicity against human SK-MEL-2 cells assessed as cell growth at 1 uM after 48 hrs by sulforhodamine B assay; details: SK-MEL-2, 48 h, read-out: Activity
MOLT-4 = assay: Cytotoxicity against human MOLT4 cells assessed as cell growth at 0.01 uM after 48 hrs by sulforhodamine B assay; details: MOLT-4, 48 h, read-out: Activity
[6] = Cytotoxicity against human RPMI8266 cells assessed as cell growth at 0.01 uM after 48 hrs by sulforhodamine B assay; details: read-out: Activity
SNB-19 = assay: Cytotoxicity against human SNB19 cells assessed as cell growth at 0.01 uM after 48 hrs by sulforhodamine B assay; details: SNB-19, 48 h, read-out: Activity
U-251 = assay: Cytotoxicity against human U251 cells assessed as cell growth at 0.01 uM after 48 hrs by sulforhodamine B assay; details: U-251, 48 h, read-out: Activity
OVCAR-5 = assay: Cytotoxicity against human OVCAR5 cells assessed as cell growth at 0.01 uM after 48 hrs by sulforhodamine B assay; details: OVCAR-5, 48 h, read-out: Activity
COLO 205 = assay: Cytotoxicity against human COLO205 cells assessed as cell growth at 0.001 uM after 48 hrs by sulforhodamine B assay; details: COLO 205, 48 h, read-out: Activity
In short: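 NCI-60 five-dose screen. Cells were grown in RPMI 1640 with 5% FBS and 2 mM L-glutamine, plated at 5000–40,000 cells/well and preincubated for 24 h. Time-zero plates were TCA-fixed. DMSO-solubilized drug was added at five concentrations (10-fold or ½-log serial dilutions) for 48 h at 37 °C, 5% CO2. Cells were TCA-fixed, stained with 0.4% SRB and read at 515 nm. Percent growth used time-zero, control and test absorbances.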

SK-OV-3 [7] = assay: Cytotoxicity against human SKOV3 cells assessed as cell growth at 0.001 uM after 48 hrs by sulforhodamine B assay; details: SK-OV-3, 48 h, read-out: Activity
K562 = assay: Growth inhibition of human K562 cells after 48 hrs by sulforhodamine B assay; details: K562, 48 h
In short: (§2)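 NCI 60-cell screen, five-dose mode. Cells grown in RPMI 1640 with 5% FBS and 2 mM L-glutamine and plated at 5000-40,000 cells/well according to doubling time. After 24 h preincubation, a Tz plate was TCA-fixed. Five concentrations (10-fold or 1/2 log dilutions) were applied for 48 h at 37 °C. SRB staining read at 515 nm. IC50 taken from [(Ti-Tz)/(C-Tz)]×100 = 50.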

NCI-H522 = assay: Growth inhibition of human NCI-H522 cells after 48 hrs by sulforhodamine B assay; details: NCI-H522, 48 h; for CC50: read-out: LC50 (the source's name); in short: as §2
SF-539 = assay: Growth inhibition of human SF539 cells after 48 hrs by sulforhodamine B assay; details: SF-539, 48 h; for CC50: read-out: LC50 (the source's name); in short: as §2
LOX IMVI = assay: Growth inhibition of human LOXIMVI cells after 48 hrs by sulforhodamine B assay; details: for CC50: read-out: LC50 (the source's name); in short: as §2
DU-145 = assay: Growth inhibition of human DU145 cells after 48 hrs by sulforhodamine B assay; details: DU-145, 48 h
In short: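 NCI five-dose SRB assay in RPMI 1640 with 5% FBS and 2 mM L-glutamine. Cells were preincubated 24 h, then exposed 48 h at 37 °C to five concentrations (10-fold or half-log serial dilutions from DMSO stocks). TCA fixation, SRB staining, and absorbance at 515 nm followed. IC50 was taken where [(Ti−Tz)/(C−Tz)]×100 = 50, with Tz as time-zero cell density.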

MDA-MB-468 = assay: Growth inhibition of human MDA-MB-468 cells after 48 hrs by sulforhodamine B assay; details: MDA-MB-468, 48 h; in short: as §2
SF-268 [8] = assay: Cytotoxicity against human SF268 cells assessed as cell growth at 10 uM; details: read-out: Activity; in short: as §1
IGROV-1 = assay: Cytotoxicity against human IGROV1 cells assessed as cell growth at 10 uM after 48 hrs by sulforhodamine B assay; details: IGROV-1, 48 h, read-out: Activity
SK-OV-3 [9] = assay: Cytotoxicity against human SKOV3 cells assessed as cell growth at 10 uM after 48 hrs by sulforhodamine B assay; details: SK-OV-3, 48 h, read-out: Activity
CAKI-1 [10] = assay: Cytotoxicity against human Caki1 cells assessed as cell growth at 10 uM after 48 hrs by sulforhodamine B assay; details: CAKI-1, 48 h, read-out: Activity

COc1cc(C)cc(-c2c(-c3ccnc(-c4ccc(N(C)C)cc4)c3)cnn2CC#N)c1
growth at 0.1 µM (SF-268 [1]): 29% | growth at 0.1 µM (Malme-3M): 49% | growth at 0.1 µM (OVCAR-4): 33% | growth at 0.1 µM (CAKI-1 [2]): -21% | growth at 0.1 µM (UO-31): 45% | growth at 10 µM (SNB-75): -21.1% | growth at 10 µM (MDA-MB-435): -14.7% | growth at 10 µM (SK-MEL-2 [3]): 49.3% | growth at 10 µM (CAKI-1 [4]): 15.9% | growth at 10 µM (RXF 393): 23.3% | growth at 1 µM (SF-295): -27% | growth at 1 µM (SK-MEL-2 [5]): 11% | growth at 0.01 µM (MOLT-4): 81% | growth at 0.01 µM [6]: 78% | growth at 0.01 µM (SNB-19): 44% | growth at 0.01 µM (U-251): 41% | growth at 0.01 µM (OVCAR-5): 73% | growth at 0.001 µM (COLO 205): 98% | growth at 0.001 µM (SK-OV-3 [7]): 102% | GI50 (K562): 58.4 nM | LC50 (50% net cell kill) (K562): > 100000 nM | TGI (K562): 3820 nM | GI50 (NCI-H522): 27 nM | TGI (NCI-H522): 84.6 nM | CC50 (NCI-H522): 3220 nM | GI50 (SF-539): 127 nM | CC50 (SF-539): > 100000 nM | GI50 (LOX IMVI): 66.8 nM | TGI (LOX IMVI): > 100000 nM | CC50 (LOX IMVI): > 100000 nM | GI50 (DU-145): 113 nM | TGI (DU-145): 334 nM | GI50 (MDA-MB-468): 26.1 nM | LC50 (concentration giving 50% net cell kill) (MDA-MB-468): 1040 nM | TGI (MDA-MB-468): 79.8 nM | growth at 10 µM (SF-268 [8]): 26.4% | growth at 10 µM (IGROV-1): -6% | growth at 10 µM (SK-OV-3 [9]): 26% | growth at 10 µM (CAKI-1 [10]): -25%

COc1cc(C)cc(-c2c(-c3ccnc(-c4ccc(C(C)=O)cc4)c3)cnn2CC#N)c1
growth at 0.1 µM (SF-268 [1]): 85% | growth at 0.1 µM (Malme-3M): 97% | growth at 0.1 µM (OVCAR-4): 105% | growth at 0.1 µM (CAKI-1 [2]): 86% | growth at 0.1 µM (UO-31): 78% | growth at 10 µM (SNB-75): 57.9% | growth at 10 µM (MDA-MB-435): 10.6% | growth at 10 µM (SK-MEL-2 [3]): 73.7% | growth at 10 µM (CAKI-1 [4]): 70.4% | growth at 10 µM (RXF 393): 54.8% | growth at 1 µM (SF-295): 39% | growth at 1 µM (SK-MEL-2 [5]): 34% | growth at 0.01 µM (MOLT-4): 99% | growth at 0.01 µM [6]: 94% | growth at 0.01 µM (SNB-19): 102% | growth at 0.01 µM (U-251): 89% | growth at 0.01 µM (OVCAR-5): 70% | growth at 0.001 µM (COLO 205): 109% | growth at 0.001 µM (SK-OV-3 [7]): 86% | GI50 (K562): 795 nM | LC50 (50% net cell kill) (K562): > 100000 nM | TGI (K562): > 100000 nM | GI50 (NCI-H522): 1930 nM | TGI (NCI-H522): 6960 nM | CC50 (NCI-H522): > 100000 nM | GI50 (SF-539): 2020 nM | TGI (SF-539): 4660 nM | CC50 (SF-539): > 100000 nM | GI50 (LOX IMVI): 3390 nM | TGI (LOX IMVI): > 100000 nM | CC50 (LOX IMVI): > 100000 nM | GI50 (DU-145): 3420 nM | LC50 (DU-145): > 100000 nM | TGI (DU-145): > 100000 nM | GI50 (MDA-MB-468): 1430 nM | LC50 (concentration giving 50% net cell kill) (MDA-MB-468): 2130 nM | TGI (MDA-MB-468): 3870 nM | growth at 10 µM (SF-268 [8]): 90.5% | growth at 10 µM (IGROV-1): 14% | growth at 10 µM (SK-OV-3 [9]): 27% | growth at 10 µM (CAKI-1 [10]): 25%
